What all share (type): functional
The subject of test [1] is Corynespora cassiicola. As to the kind of experiment: Antifungal activity against Corynespora cassiicola at 500 ug/ml relative to control. The gist of the method: (§1)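 Pot culture test run as in the cited reference, with series compounds screened against five fungi: S. sclerotiorum (Lib.) de Bary, R. solani, F. oxysporum, C. cassiicola and B. cinerea. Culture plates were held at (24 ±1) °C. Commercial fungicides (dimehachlon, jinggangmycin, thiophanate methyl, chlorothalonil, pyrimethanil) served as controls under the same conditions.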

The test system of test [2] is Fusarium oxysporum. Put plainly: Antifungal activity against Fusarium oxysporum at 500 ug/ml relative to control. The gist of the method: as §1
For test [3], the system named is Sclerotinia sclerotiorum. Put plainly: Antifungal activity against Sclerotinia sclerotiorum (Lib.) de Bary at 500 ug/ml relative to control. The method in brief: as §1
For test [4], the system named is Rhizoctonia solani. Put plainly: Antifungal activity against Rhizoctonia solani at 500 ug/ml relative to control. The method in brief: as §1
The subject of test [5] is Botrytis cinerea. Put plainly: Antifungal activity against Botrytis cinerea at 500 ug/ml relative to control. The method in brief: as §1

With `CCc1nnc(NC(=O)C2CC2)s1`, the inhibition at 500 µg/mL in test [1] was 49.7%; in test [2] it was 10%; in test [3] it was 51.7%; in test [4] it was 23%; in test [5], 32.1%.
With `Cc1nnc(NC(=O)C2CC2)s1`, the inhibition at 500 µg/mL came out at 52.4% in test [1]; 84% in test [2]; 23% in test [3]; 5% in test [4]; 67.5% in test [5].
On to `Cc1cc(C)nc(Nc2ccccc2)n1` [PYRIMETHANIL], for which the inhibition at 500 µg/mL in test [5] amounted to 99.2%.
Turning to `O=C(Nc1nnc(-c2ccc([N+](=O)[O-])cc2)s1)C1CC1`, the inhibition at 500 µg/mL in test [1] came to 18.6%; in test [2] it was 13%; in test [3], 43.1%; in test [4], 16%; in test [5], 30.3%.
Take `CCCc1nnc(NC(=O)C2CC2)s1`: the inhibition at 500 µg/mL was 46.6% in test [1]; 1% in test [2]; 40% in test [3]; 35% in test [4]; 57.9% in test [5].
With `COc1ccc(-c2nnc(NC(=O)C3CC3)s2)cc1`, the inhibition at 500 µg/mL in test [1] was 33.3%; in test [2] it was 12%; in test [3], 33%; in test [4], -9%; in test [5], 79.4%.
Taken in the same sequence, the figures for `Cc1ccccc1-c1nnc(NC(=O)C2CC2)s1` were 50.8%, 21%, 37.5%, 36% and 75.1%.
On to `O=C(Nc1nnc(-c2ccccc2F)s1)C1CC1`, for which the inhibition at 500 µg/mL in test [1] is 68.3%; in test [2], 84%; in test [3], 23%; in test [4] it was 5%; in test [5], 67.5%.
With `Cc1cccc(-c2nnc(NC(=O)C3CC3)s2)c1`, the inhibition at 500 µg/mL amounted to 8.38% in test [1]; 11% in test [2]; 20% in test [3]; 39% in test [4]; 90.7% in test [5].
As to `O=C(Nc1nnc(C2CC2)s1)C1CC1`, the inhibition at 500 µg/mL was found to be 13.3% in test [1]; 37% in test [2]; 26.7% in test [3]; 21% in test [4]; 66.6% in test [5].
The corresponding values for `O=C(Nc1nnc(-c2ccc(Cl)cc2)s1)C1CC1` are 19.7%, 28%, 23.9%, 62% and 13.5%.
`O=C(Nc1nncs1)C1CC1`: the inhibition at 500 µg/mL in test [1] came out at 22.5%; in test [2], 17%; in test [3], 24%; in test [4], 37%; in test [5], 83.7%.
Consider `N#Cc1c(Cl)c(Cl)c(Cl)c(C#N)c1Cl` [CHLOROTHALONIL], for which the inhibition at 500 µg/mL in test [1] worked out at 86.4%.
As for `COC(=O)NC(=S)Nc1ccccc1NC(=S)NC(=O)OC` [THIOPHANATE METHYL], in test [2], the inhibition at 500 µg/mL amounted to 97%.
In the case of `O=C(Nc1nnc(-c2ccccc2Cl)s1)C1CC1`, the inhibition at 500 µg/mL amounted to 21.4% in test [1]; 91% in test [2]; 25.5% in test [3]; 44% in test [4]; 35.1% in test [5].
Taken in the same sequence, the figures for `O=C(Nc1nnc(-c2ccccc2)s1)C1CC1` were 17.4%, 16%, 24%, 9% and 80.5%.
Taken in the same sequence, the figures for `CCCCc1nnc(NC(=O)C2CC2)s1` were 21.9%, 2%, 10.3%, 44% and 26%.
For `O=C1CCC(=O)N1c1cc(Cl)cc(Cl)c1` [DIMETHACHLON], the inhibition at 500 µg/mL in test [3] turned out to be 96.7%.
As to `CC(C)c1nnc(NC(=O)C2CC2)s1`, the inhibition at 500 µg/mL came to 29.3% in test [1]; 20% in test [2]; 47.7% in test [3]; 11% in test [4]; 42% in test [5].

A word on the inhibition: it is the drop in the measured response relative to a control, in per cent.

(Values after ChEMBL document CHEMBL1152902, “Synthesis, antifungal activities and 3D-QSAR study of N-(5-substituted-1,3,4-thiadiazol-2-yl)cyclopropanecarboxamides” (2009).)
